An excerpt weighted towards active compounds, which were near 2% of everything screened.
HIF act: HIF pathway transcriptional activation. U2OS HRE-luciferase reporter, luminescence; normalized: DMSO 0%, desferrioxamine 100%. 300,000 compounds, 0.32% hits. activation, % at 7.5 µM (by protocol);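 active means mean activation of at least 10% of the iron chelator positive control signal, with at least half of replicates also reaching 10%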
T cruzi repl: blocks replication of Trypanosoma cruzi. 300,000 compounds, 1.4% hits. T. cruzi beta-gal in NIH3T3, luminescence, 90 h. AID 1885. inhibition, % (concentration not given with the values);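 active means mean inhibition across valid replicates above about 55%, limit read from the data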;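 further: signal also drops with host cell toxicity which is not excluded here; 0% = plate median of DMSO wells and 100% = zero luminescence signal; higher percent means less beta-gal luminescence so fewer parasites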
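Material: NIH/3T3 host cells with β-galactosidase reporter T. cruzi; Input: 5,000 host fibroblasts per well; Medium: DMEM, 2% fetal bovine serum; Compound: 50 nL DMSO compound solution per well; Schedule: 3 h host attachment, then at least 90 h co-culture; Detection: luminescent β-galactosidase signal after 60 min lysis.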
AI-2 QS mod: modulates the Vibrio harveyi AI-2 quorum sensing system | Vibrio harveyi JMH597 AI-2 luminescence/OD600 ratio, 9 h; stronger effect = lower value; strain lacks LuxN and CqsS sensors; 0 = neutral-control median | activity change, % at 7.5 µM | 300,000 compounds, 0.4% hits | AID 2094; in the data active means activity change below about -75%, passing the limit was not always enough;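 further: luminescence divided by OD600 gain over 9 h not by final OD600 alone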
ARNT TACC3 PPI: ARNT/TACC3 interaction disruption; AID 623870; inhibition, % at 9.99 µM; 390,000 compounds, 0.66% hits; AlphaScreen His-ARNT PAS-B/GST-TACC3 binding, luminescence; TACC3 fragment carries E629A point mutation;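 active means mean inhibition of replicates at least 50% and at least half of replicates each reaching 50%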;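 further: 0% = complete ARNT plus TACC3 wells and 100% = ARNT alone without TACC3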
* marks the source's active call; other numbers are inactive results.

Screening c1ccc(C(c2nnnn2C2CCCC2)N2CCN(c3nc4ccccc4s3)CC2)cc1 (centres undefined) returned HIF act -16, T cruzi repl 71*, AI-2 QS mod 22 and ARNT TACC3 PPI -4.
For O=C(C[C@@H]1C=C[C@@H](NC(=O)C2CC2)[C@H](CO)O1)NCC1CC1 the results were ARNT TACC3 PPI -2.
For O=C(CCc1nnc(Cc2ccc(-c3ccccc3)cc2)o1)NCCc1cccnc1 the results were HIF act 0, T cruzi repl 8, AI-2 QS mod 1 and ARNT TACC3 PPI -11.
CCN1CCc2c(C#N)c(N3CCOCC3)nc(N3CCOCC3)c2C1 was read as HIF act 0, T cruzi repl 16, AI-2 QS mod 27 and ARNT TACC3 PPI -6.
Screening O=C(Nc1ccc([N+](=O)[O-])cn1)c1cc(-c2cccc(Br)c2)nc2ccccc12 returned HIF act -21, T cruzi repl 53, AI-2 QS mod 1 and ARNT TACC3 PPI 5.
Screening CN(C)C(=O)C[C@@H]1C=C[C@H](NC(=O)NC2CCCCC2)[C@H](CO)O1 returned ARNT TACC3 PPI -11.
Screening CCc1ccccc1NC(=O)CSc1ccsc1[N+](=O)[O-] returned HIF act -1, T cruzi repl 12, AI-2 QS mod 16 and ARNT TACC3 PPI -12.
CC(=O)c1cccc(Nc2cc(C)nc3c(C)cc(C)cc23)c1 was read as HIF act -5, T cruzi repl 56*, AI-2 QS mod -10 and ARNT TACC3 PPI -13.
Cc1cc(N2CCN(C)CC2)nc2ccc(NC(=S)NCCN3CCc4ccccc4C3)cc12 was read as HIF act -17, T cruzi repl 56*, AI-2 QS mod 10 and ARNT TACC3 PPI 20.
CCCCNC(=O)C(C#N)c1nc2ccccc2nc1N1CCN(Cc2ccc3c(c2)OCO3)CC1 (centres undefined) was read as ARNT TACC3 PPI 2.
O=C(C[C@H]1C[C@@H]2c3cc(NC(=O)CC4CC4)ccc3O[C@@H]2[C@H](CO)O1)NCc1ccccc1F was read as ARNT TACC3 PPI -8.
For CCN(CC)S(=O)(=O)c1cccc(-c2nnc(SCCCC(=O)c3ccccc3)o2)c1 the results were HIF act 1, T cruzi repl 66*, AI-2 QS mod 15 and ARNT TACC3 PPI -6.
`COc1ccc(-c2cnc(N)nc2-c2ccc(OCc3ccccc3)cc2O)cc1` gave HIF act -1, T cruzi repl 58*, AI-2 QS mod 6 and ARNT TACC3 PPI 6.
Screening COc1cc(/C=C/c2ccc3cccc(O)c3n2)cc(Br)c1OC returned HIF act -4, T cruzi repl 72*, AI-2 QS mod 19 and ARNT TACC3 PPI -6.
`COc1ccc(NC2=C(NCCO)C(=O)c3ccccc3C2=O)cc1` gave HIF act 4, T cruzi repl -29, AI-2 QS mod 23 and ARNT TACC3 PPI 60*.
Screening C[C@@H]1CN([C@H](C)CO)C(=O)Cc2cc(NS(=O)(=O)c3cccs3)ccc2O[C@H]1CN(C)C(=O)Nc1ccccc1 returned ARNT TACC3 PPI 3.
For COc1cccc(-c2ccc3c(c2)O[C@@H](CN(C)C(=O)c2ccccc2F)[C@@H](C)CN([C@@H](C)CO)S3(=O)=O)c1 the results were ARNT TACC3 PPI 6.
For COC(=O)c1ccc(CSc2ccc3nnc(-c4ccccn4)n3n2)o1 the results were HIF act 0, T cruzi repl 4, AI-2 QS mod 49 and ARNT TACC3 PPI 58*.
`OC[C@H]1[C@@H](c2ccc(-c3ccccc3F)cc2)[C@H]2CN(Cc3cncnc3)CCCCN21` gave ARNT TACC3 PPI -6.
Screening COC(=O)C1=CN(Cc2ccc(OC)c(OC)c2)C=C(C(=O)OC)C1c1ccccc1F returned HIF act 2, T cruzi repl inconclusive, AI-2 QS mod 11 and ARNT TACC3 PPI -37.
Screening O=C(c1cc(-c2ccccc2)on1)N1CCCC1 returned HIF act 0, T cruzi repl -16, AI-2 QS mod 10 and ARNT TACC3 PPI -5.
For Nc1ncc2c(n1)-c1cc(Cl)ccc1SC2 the results were HIF act -1, T cruzi repl 72*, AI-2 QS mod 14 and ARNT TACC3 PPI 6.
`Cc1ccc2nc(N(CCN(C)C)C(=O)c3ccc4ccccc4c3)sc2c1` gave HIF act 2, T cruzi repl 26, AI-2 QS mod 14 and ARNT TACC3 PPI -3.
For COc1cccc(/C=N/Nc2cc(N3CCOCC3)ncn2)c1O the results were HIF act 0, T cruzi repl -9, AI-2 QS mod -5 and ARNT TACC3 PPI 49*.
For C[C@H]1CCCCO[C@@H](CN(C)Cc2ccc(C(=O)O)cc2)[C@@H](C)CN([C@@H](C)CO)C(=O)c2cc(NC(=O)CCC(F)(F)F)ccc2O1 the results were ARNT TACC3 PPI -13.
For CS(=O)(=O)c1ccc2nc(NC(=O)CCC(=O)c3cccs3)sc2c1 the results were HIF act 1, T cruzi repl 5, AI-2 QS mod -96* and ARNT TACC3 PPI -1.
For CN1CCc2nc(SCC(=O)Nc3ccc(OC(F)(F)F)cc3)c(C#N)c(-c3cccs3)c2C1 the results were HIF act -1, T cruzi repl 44 and AI-2 QS mod 52.
For O=C(Nc1cccc(F)c1)NC1CCN(Cc2ccccc2)CC1 the results were HIF act 0, T cruzi repl 60*, AI-2 QS mod -12 and ARNT TACC3 PPI -18.
For N#Cc1cc([N+](=O)[O-])ccc1Oc1cccc(/C=N/NC(=O)c2cccc(Cl)c2)c1 the results were HIF act 0, T cruzi repl 68*, AI-2 QS mod 36 and ARNT TACC3 PPI -5.
`Cc1ccc(-c2csc(N=C(N)N)n2)c(C)c1` gave HIF act 1, T cruzi repl 60* and AI-2 QS mod 9.
CN1CCN(c2nc(-c3ccccc3)nc(-c3ccc(F)cc3)c2C#N)CC1 was read as HIF act 0, T cruzi repl 55*, AI-2 QS mod -2 and ARNT TACC3 PPI 6.
For O=C(C[C@@H]1CC[C@@H]2[C@H](COC[C@H](O)CN2Cc2ccccc2)O1)NCCc1ccccc1 the results were ARNT TACC3 PPI -9.
`COc1ccc(NC(=O)N(C)C[C@@H]2Oc3ccc(NC(=O)Cn4cnnn4)cc3C(=O)N([C@@H](C)CO)C[C@@H]2C)cc1` gave ARNT TACC3 PPI -8.
`CCc1ccc(CN(Cc2cccnc2)C(=O)/C=C/c2ccc(OC)cc2)cc1` gave HIF act 0, T cruzi repl 64*, AI-2 QS mod 3 and ARNT TACC3 PPI 9.
Screening Cc1cccc(NC(=O)C2CC2c2ccccc2)c1C (centres undefined) returned HIF act -1, T cruzi repl -12, AI-2 QS mod 15 and ARNT TACC3 PPI -5.
`O=C(N/N=C(\c1ccccc1)c1cccnc1)c1cc(O)ccc1O` gave HIF act 0, T cruzi repl 65* and AI-2 QS mod 13.

High-throughput results from PubChem.
